The source of these data is ChEMBL document CHEMBL4390639, “Design, Synthesis, and Biological Evaluation of Novel Allosteric Protein Disulfide Isomerase Inhibitors” (J Med Chem, 2019).

Active and inactive are the calls of the source. No cut-off for these calls is given here.

For assay [1], the target named is T1, Protein disulfide-isomerase (Homo sapiens, UniProt P07237). Briefly: Inhibition of recombinant human N-terminal His-tagged PDI expressed in Escherichia coli BL21 (DE3) pLysS at 100 uM measured after 1 hr by ANS dye based fluorescence spectra analysis. The procedure, abridged:
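ANS spectral scan: PDI incubated with 100 μM compounds or matching DMSO in TBS for 1 h at 37 °C. ANS then added and incubated 20 min at 25 °C in the dark. Fluorescence spectrum recorded with excitation 370 nm, emission 400–700 nm.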

Assay [2] concerns the target T1, Protein disulfide-isomerase. Briefly: Inhibition of recombinant human N-terminal His-tagged PDI expressed in Escherichia coli BL21 (DE3) pLysS assessed as reduction in enzyme-mediated bovine insulin aggregation at 40 uM measured after 1 hr in presence of 1 to 2 mM NAC. The method in brief:
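Compounds pretreated with NAC for 30 min at 37 °C, then added to the insulin reductase assay at final 40 μM compound with 0, 1, 2 or 5 mM NAC. The assay uses 0.4 μM PDI preincubated 1 h at 37 °C, then DTT and bovine insulin, read at 620 nm, with % activity at 80 min.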

Assay [3] has the same target. Put plainly: Binding affinity to recombinant human N-terminal His-tagged PDI expressed in Escherichia coli BL21 (DE3) pLysS assessed as increase in melting temperature by ROX dye based thermal shift assay. The method in brief: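 Purified wild-type, C53S/C397S or H256A PDI at 0.5 mg/mL in 50 mM Tris, pH 7.0, with or without 100 μM compound, was mixed with ROX dye in a 20 µL well. DMSO (5% in buffer) was the control. Samples were heated 25–99 °C at 1 °C/min, and the Boltzmann melting temperature shift versus DMSO was reported. Mean ± SD of three experiments.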

Assay [4] relates to U-87 MG. Briefly: Inhibition of colony formation in human U87MG cells […] by crystal violet staining based assay. The class given is functional, cell-based. The settings on record: U-87MG ATCC. The procedure, abridged:
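Clonogenicity: U87MG cells seeded at 200 cells/well, left overnight, treated 24 h, then medium replaced and cells grown ten days. Stained 30 min with crystal violet, washed, imaged; normalized well intensity from three independent experiments.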

For assay [5], the target named is Focal adhesion kinase 1 (Homo sapiens) (UniProt Q05397). Put plainly: Effect on FAK phosphorylation in human U87MG cells at 10 uM measured after 24 hrs by Western blot analysis. The class given is cell-based. For orientation: In western blotting, separated proteins are transferred to a membrane and probed.
In assay [6] the test system is A 172. Briefly: Effect on PDI expression in human A172 cells at 20 uM measured after 24 hrs by Western blot analysis. The assay is classed as functional, cell-based.
The test system of assay [7] is U-87 MG. Put plainly: Induction of endoplasmic reticulum stress in human U87MG cells assessed as increase in GRP78 expression at 20 uM measured after 24 hrs by Western blot analysis. The assay is classed as functional, cell-based. The settings on record: U-87MG ATCC. The method in brief: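 ER-stress immunoblot: 0.5 x 10^6 U87MG cells/well treated for 24 h with 20 µM analogues, 1 µM PACMA31 or DMSO; tunicamycin 10 µg/mL for 2 or 24 h as positive control. Lysis in Tris/NaCl/Triton/SDS buffer with sonication; 30 µg protein on 10% gels, transferred to PVDF, GRP78 probed, fluorescence imaging.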

For assay [8], the system named is A 172. Briefly: Induction of morphological changes in human A172 cells assessed as membrane blebbing at 11 uM measured after 48 hrs by Giemsa-staining based microscopic analysis. The class given is functional, cell-based.
Assay [9] deals with U-87 MG. Put plainly: Down regulation of C8orf4 gene expression in human U87MG cells at 16 uM incubated for 4 hrs followed by bromouridine addition during last 30 mins of incubation by TRIzol-reagent based Bru-Seq analysis relative to control. The assay is classed as functional, U-87MG ATCC. The method in brief: (§1)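 U87MG cells exposed to compound or DMSO vehicle for 4 h, with 2 mM bromouridine added for the final 30 min. Total RNA isolated with TRIzol; Bru-labelled nascent RNA captured on anti-BrdU antibody-conjugated magnetic beads and sequenced. Transcript abundance expressed as RPKM relative to DMSO. Experiment performed once.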

For assay [10], the system named is U-87 MG. Briefly: Up regulation of NMRAL2P gene expression in human U87MG cells at 16 uM incubated for 4 hrs followed by bromouridine addition during last 30 mins of incubation by TRIzol-reagent based Bru-Seq analysis relative to control. The class given is functional, U-87MG ATCC. The procedure, abridged:
as §1

Assay [11] relates to U-87 MG. Briefly: Down regulation of CYP1B1 gene expression in human U87MG cells at 16 uM incubated for 4 hrs followed by bromouridine addition during last 30 mins of incubation by TRIzol-reagent based Bru-Seq analysis relative to control. The class given is functional, U-87MG ATCC.
In assay [12] the test system is U-87 MG. Briefly: Up regulation of SLC7A11 gene expression in human U87MG cells at 16 uM incubated for 4 hrs followed by bromouridine addition during last 30 mins of incubation by TRIzol-reagent based Bru-Seq analysis relative to control. The assay is classed as functional, U-87MG ATCC. The method in brief:
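U87MG cells treated 4 h with test compound (10 or 16 μM, as per line) or DMSO; 2 mM bromouridine added for final 30 min. Total RNA isolated with TRIzol, Bru-labelled nascent RNA captured with anti-BrdU antibody magnetic beads and sequenced; transcript abundance (RPKM) compared with DMSO control. Single experiment.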

Assay [13] concerns U-87 MG. Briefly: Down regulation of HIST1H4B gene expression in human U87MG cells at 16 uM incubated for 4 hrs followed by bromouridine addition during last 30 mins of incubation by TRIzol-reagent based Bru-Seq analysis relative to control. The class given is functional, U-87MG ATCC.
Assay [14] deals with U-87 MG. Briefly: Cytotoxicity against human U87MG cells assessed as inhibition of cell proliferation at <IC50 measured after 72 hrs by MTT assay relative to control. The assay is classed as functional, U-87MG ATCC. (Tetrazolium assays rely on reduction of a dye to a coloured formazan, in cell work by metabolically active cells.)
The test system of assay [15] is D54 cell line. Briefly: Inhibition of colony formation in 1 to 6 Gy-irradiated human D54 cells at 1 uM measured after 10 to 12 days by crystal violet staining based assay. The assay is classed as functional, cell-based. The procedure, abridged:
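D54 cells irradiated at 0, 1, 2, 4 or 6 Gy and plated immediately at 200–1000 cells/well according to dose. Treated with DMSO, 0.05 μM PACMA31 or 1 μM compounds, grown 10–12 days, then colonies stained with 0.1% crystal violet.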

Assay [16] has as its system U-87 MG. Put plainly: Down regulation of SLITRK5 gene expression in human U87MG cells at 10 uM incubated for 4 hrs followed by bromouridine addition during last 30 mins of incubation by TRIzol-reagent based Bru-Seq analysis relative to control. The class given is functional, U-87MG ATCC. The procedure, abridged:
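Nascent transcription (Bru-seq) in U87MG cells: treatment at 10 μM for 4 h, with 2 mM bromouridine added for the final 30 min. Total RNA isolated with TRIzol; Bru-labelled RNA captured using anti-BrdU antibody on magnetic beads, then sequenced. Transcript traces reported as RPKM compared with DMSO-treated cells. Single experiment.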

Assay [17] relates to U-87 MG. Put plainly: Up regulation of HMOX1 gene expression in human U87MG cells at 10 uM incubated for 4 hrs followed by bromouridine addition during last 30 mins of incubation by TRIzol-reagent based Bru-Seq analysis relative to control. The class given is functional, U-87MG ATCC. The method in brief:
as §1

The subject of assay [18] is U-87 MG. Put plainly: Up regulation of INHBA gene expression in human U87MG cells at 10 uM incubated for 4 hrs followed by bromouridine addition during last 30 mins of incubation by TRIzol-reagent based Bru-Seq analysis relative to control. The class given is functional, U-87MG ATCC. The method in brief:
as §1

For assay [19], the system named is U-87 MG. Put plainly: Down regulation of FBXO43 gene expression in human U87MG cells at 10 uM incubated for 4 hrs followed by bromouridine addition during last 30 mins of incubation by TRIzol-reagent based Bru-Seq analysis relative to control. The assay is classed as functional, U-87MG ATCC. The procedure, abridged:
as §1

The subject of assay [20] is U-87 MG. Briefly: Cytotoxicity against human U87MG cells assessed as inhibition of cell proliferation at 10 uM measured after 24 hrs treatment followed by 10 days by colony formation assay relative to control.

Sequence of Focal adhesion kinase 1 (Homo sapiens) (Q05397 2-1052 limits assumed): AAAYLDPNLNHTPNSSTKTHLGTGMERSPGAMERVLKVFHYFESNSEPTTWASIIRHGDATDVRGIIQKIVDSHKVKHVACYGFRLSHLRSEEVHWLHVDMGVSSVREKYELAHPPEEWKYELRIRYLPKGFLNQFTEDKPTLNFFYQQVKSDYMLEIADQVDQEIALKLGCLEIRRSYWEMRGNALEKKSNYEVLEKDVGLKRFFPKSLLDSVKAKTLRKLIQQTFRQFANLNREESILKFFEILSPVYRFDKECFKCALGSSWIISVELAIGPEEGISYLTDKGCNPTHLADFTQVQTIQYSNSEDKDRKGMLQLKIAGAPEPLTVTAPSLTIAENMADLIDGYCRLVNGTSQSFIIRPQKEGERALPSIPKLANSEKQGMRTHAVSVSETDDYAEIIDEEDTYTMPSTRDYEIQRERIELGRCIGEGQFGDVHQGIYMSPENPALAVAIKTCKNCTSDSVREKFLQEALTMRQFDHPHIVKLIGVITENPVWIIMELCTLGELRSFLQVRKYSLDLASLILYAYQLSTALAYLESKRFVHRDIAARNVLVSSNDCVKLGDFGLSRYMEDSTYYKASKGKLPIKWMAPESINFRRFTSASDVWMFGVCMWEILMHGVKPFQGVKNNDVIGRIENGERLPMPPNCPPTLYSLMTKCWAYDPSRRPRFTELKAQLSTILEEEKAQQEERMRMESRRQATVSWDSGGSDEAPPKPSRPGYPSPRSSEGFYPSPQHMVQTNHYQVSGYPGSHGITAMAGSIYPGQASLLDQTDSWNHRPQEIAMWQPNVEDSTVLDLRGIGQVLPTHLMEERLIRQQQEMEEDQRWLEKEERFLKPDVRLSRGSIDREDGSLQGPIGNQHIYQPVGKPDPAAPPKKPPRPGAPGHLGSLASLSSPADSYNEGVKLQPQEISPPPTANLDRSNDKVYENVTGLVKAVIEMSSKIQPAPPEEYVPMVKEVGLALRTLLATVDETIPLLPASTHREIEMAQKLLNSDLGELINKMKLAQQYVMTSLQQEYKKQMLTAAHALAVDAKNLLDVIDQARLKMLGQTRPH
T1 sequence (P07237 18-508 limits assumed): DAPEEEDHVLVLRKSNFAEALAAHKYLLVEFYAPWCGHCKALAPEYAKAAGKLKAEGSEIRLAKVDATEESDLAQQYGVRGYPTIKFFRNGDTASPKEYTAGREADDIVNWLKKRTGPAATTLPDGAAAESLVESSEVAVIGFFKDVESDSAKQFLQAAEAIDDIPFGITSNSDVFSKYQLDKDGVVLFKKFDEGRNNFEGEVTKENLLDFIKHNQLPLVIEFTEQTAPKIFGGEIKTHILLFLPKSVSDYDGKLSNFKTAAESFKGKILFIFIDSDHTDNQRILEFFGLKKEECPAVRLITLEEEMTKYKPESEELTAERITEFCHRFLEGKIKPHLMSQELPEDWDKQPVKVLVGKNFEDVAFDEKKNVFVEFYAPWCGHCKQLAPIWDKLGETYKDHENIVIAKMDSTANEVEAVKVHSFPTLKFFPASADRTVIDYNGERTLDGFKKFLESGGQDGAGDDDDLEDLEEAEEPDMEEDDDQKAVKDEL

As a reminder, the inhibition is the percentage by which the read-out fell short of the control. For `CCCCCN(CCCCC)S(=O)(=O)c1ccc(C(=O)/C=C/c2cccc(O)c2)cc1`, the inhibition entry in assay [1] and in [2] was “Active” throughout. Also, the Activity result in assay [3] is “Dose-dependent effect”. The inhibition entry in assay [4] was “Dose-dependent effect”. In addition, the outcome in assay [5] and in assay [6] was inactive. The result in [7] and in assay [8] was Active.

As to `COC(=O)c1cccc(/C=C/C(=O)c2cccc(O)c2)c1`, the “fold change (FC)” value in [9] was determined as 4.7; in assay [10] it was 15; in [11], 2.8; in [12], 21.2; in [13], 2.7. Besides, the inhibition result in assay [1] and in assay [2] was “Active” in each case. The same compound gave a log2FC in assay [10] of 4.1. The Activity result in [3] is “Dose-dependent effect”. Besides, the inhibition entry in assay [4] is “Dose-dependent effect”. In addition, the outcome in assay [5] and in assay [6] was inactive. Besides, the result in assay [7] was Active. In addition, the “inhibition (INH)” value in [14] is recorded as above 50%.

Turning to `O=C(/C=C/c1ccc(-c2cccnc2)cc1)c1cccc(O)c1`, the inhibition result in [1] and in assay [15] was “Active” each time. Moreover, the Activity result in [3] is “Dose-dependent effect”. In assay [4], the inhibition result was “Dose-dependent effect”. Also, the outcome in assay [5] and in assay [6] was inactive. For the same compound, the outcome in assay [7] was Active. The “inhibition (INH)” value in assay [14] is on record as above 50%.

`CCCCCN(CCCCC)S(=O)(=O)c1ccc(C(=O)/C=C/c2cccc(C#N)c2)cc1`: the “fold change (FC)” value in [16] was found to be 3.6; in [17], 27.6; in assay [18], 27; in assay [19], 2.7. For the same compound, the inhibition entry in assay [4] was “Dose-dependent effect”. The outcome in assay [5] and in [6] was inactive. For the same compound, the outcome in [7] was Active.

`N#Cc1cccc(/C=C/C(=O)c2ccc(O)cc2)c1`: the inhibition at 10 µM in [20] is below 40%. The inhibition entry in assay [1] and in [15] was “Active” each time. In addition, the inhibition entry in assay [4] was “Dose-dependent effect”. In addition, the result in assay [5] and in assay [6] was inactive. Besides, the outcome in assay [7] was Active.
